Results on 13 molecules are retold here after ChEMBL document CHEMBL1152166, “Activation and inhibition of leukotriene A4 hydrolase aminopeptidase activity by diphenyl ether and derivatives” (Bioorg Med Chem Lett, 2008).

Assay [1] addresses T1, Leukotriene A-4 hydrolase (Homo sapiens) (UniProt P09960).
T1 sequence (whole entry): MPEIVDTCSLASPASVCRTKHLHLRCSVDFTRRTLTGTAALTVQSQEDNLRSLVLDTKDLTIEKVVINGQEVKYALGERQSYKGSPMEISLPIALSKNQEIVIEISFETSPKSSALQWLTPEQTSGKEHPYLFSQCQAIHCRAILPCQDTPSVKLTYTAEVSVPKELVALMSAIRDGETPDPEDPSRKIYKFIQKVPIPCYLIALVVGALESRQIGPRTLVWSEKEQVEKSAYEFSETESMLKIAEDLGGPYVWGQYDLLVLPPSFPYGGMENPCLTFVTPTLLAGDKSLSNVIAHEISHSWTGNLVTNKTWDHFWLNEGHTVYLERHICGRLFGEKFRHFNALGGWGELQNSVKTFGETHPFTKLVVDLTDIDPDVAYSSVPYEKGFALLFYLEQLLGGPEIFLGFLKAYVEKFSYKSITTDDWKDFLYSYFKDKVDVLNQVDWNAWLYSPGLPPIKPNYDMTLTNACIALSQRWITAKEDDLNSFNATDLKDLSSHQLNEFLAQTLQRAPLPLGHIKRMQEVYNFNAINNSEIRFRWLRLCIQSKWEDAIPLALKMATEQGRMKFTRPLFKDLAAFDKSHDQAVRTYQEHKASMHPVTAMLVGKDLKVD
The assay is described as follows: Activation of aminopeptidase activity of human recombinant leukotriene A4 hydrolase expressed in Escherichia coli assessed as p-nitroanilide release at 100 uM by spectrophotometry. In outline: (§1)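 Recombinant human LTA4H, expressed from a pET 21a construct in E. coli and purified by ammonium sulfate precipitation, anion-exchange and gel filtration. Aminopeptidase activity was read spectrophotometrically as p-nitroanilide released from Ala-pNA. Values are the average of three experiments with standard deviation. Substrate dependence was examined by Lineweaver–Burk analysis to give apparent Km, Vmax, KA, α and β.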

In assay [2] the target is T2, Leukotriene A-4 hydrolase (Homo sapiens, UniProt P09960).
T2 sequence (P09960 whole entry): T1 sequence (whole entry)
The assay is described as follows: Activation of aminopeptidase activity of human recombinant leukotriene A4 hydrolase expressed in Escherichia coli assessed as p-nitroanilide release by spectrophotometry. The method in brief: as §1

The target of assay [3] is T1, Leukotriene A-4 hydrolase (Homo sapiens). Kind of assay: Inhibition of epoxide hydrolase activity of human recombinant leukotriene A4 hydrolase expressed in Escherichia coli assessed as LTB4 production at 100 uM by RP-HPLC.
The target in assay [4] is T2, Leukotriene A-4 hydrolase. Kind of assay: Inhibition of aminopeptidase activity of human recombinant leukotriene A4 hydrolase expressed in Escherichia coli assessed as p-nitroanilide release by spectrophotometry. In outline: as §1
Assay [5] addresses T2, Leukotriene A-4 hydrolase. The assay is described as follows: Inhibition of epoxide hydrolase activity of human recombinant leukotriene A4 hydrolase expressed in Escherichia coli assessed as LTB4 production by RP-HPLC.
Assay [6] addresses T1, Leukotriene A-4 hydrolase (Homo sapiens). The assay is described as follows: Inhibition of aminopeptidase activity of human recombinant leukotriene A4 hydrolase expressed in Escherichia coli by spectrophotometry in presence of <0.65 mM […]. The method in brief:
as §1

Assay [7] has the same target. Kind of assay: Activation of aminopeptidase activity of human recombinant leukotriene A4 hydrolase expressed in Escherichia coli by spectrophotometry in presence of >0.65 mM […]. In outline: as §1

Active and inactive are the calls of the source. No cut-off for these calls is given here.

As for `COc1ccc(Oc2ccccc2)cc1`, the result in assay [1] was Active. Also, the AC50 (commonly the midpoint of the concentration-response curve, whichever way the signal moves) in assay [2] was 3.39 µM. For the same molecule, the result in assay [3] was inactive.
Consider `CCOc1ccc(Oc2ccc(O)cc2)cc1`, for which the result in assay [1] was Active. For the same molecule, in assay [2], the concentration at half-maximal activity (AC50) amounted to 14.8 µM. In addition, the result in assay [3] was inactive.
As to `CCCCOc1ccc(Oc2ccc(O)cc2)cc1`, in assay [3], the outcome was inactive. Further, in assay [4], the concentration for half-maximal inhibition (IC50) (usually the concentration at which inhibition is half-maximal) came out at 5.56 µM.
As for `NCCOc1ccc(Oc2ccccc2)cc1`, the values for the IC50 in assay [4] and in assay [5] were 0.228 µM and 0.035 µM, respectively.
Turning to `CCCOc1ccc(Oc2ccccc2)cc1`, the outcome in assay [6] and in assay [7] was Active. Moreover, the outcome in assay [3] was inactive.
Consider `CCCCCOc1ccc(Oc2ccc(O)cc2)cc1`, for which, in assay [3], the outcome was inactive. In assay [4], the concentration for half-maximal inhibition (IC50) stood at 2.48 µM.
Take `c1ccc(Oc2ccccc2)cc1` [DIPHENYLETHER]: in assay [1], the outcome was Active. Moreover, the concentration at half-maximal activity (AC50) in assay [2] came out at 6.01 µM. Further, the outcome in assay [3] was inactive.
For `Oc1ccc(Oc2ccccc2)cc1` the same measures were “Active”, 11.1 µM and “inactive”.
As for `CCOc1ccc(Oc2ccccc2)cc1`, the result in assay [1] was Active. Also, the concentration at half-maximal activity (AC50) in assay [2] was 2.82 µM. Besides, the outcome in assay [3] was inactive.
Regarding `COc1ccc(Oc2ccc(O)cc2)cc1`, the result in assay [1] was Active. Also, in assay [2], the half-maximal activity concentration (AC50) was determined as 17 µM. Moreover, the result in assay [3] was inactive.
For the molecule `CCCCCOc1ccc(Oc2ccccc2)cc1`, the outcome in assay [3] was inactive. In addition, the IC50 in assay [4] stood at 4.13 µM.
On to `CCCOc1ccc(Oc2ccc(O)cc2)cc1`, for which, in assay [3], the result was inactive. In addition, the IC50 in assay [4] worked out at 5.69 µM.
Consider `CCCCOc1ccc(Oc2ccccc2)cc1`, for which, in assay [3], the outcome was inactive. In addition, the IC50 in assay [4] was found to be 5.72 µM.
